Activity calls are given as the source filed them. The rule behind the calls is not given here.
Tests used:
[1] = Dissociation constant, pKa of the compound; assay type: physicochemical
In short: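 pH-metric titration across pH 2–12 with an Ag/AgCl pH electrode.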

[2] = AUC in Sprague-Dawley rat plasma at 0.2 mg/kg, iv administered as cassette dose by LC-MS/MS analysis; assay type: ADME, organism-based
In short: (§1)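 Fasted male Sprague-Dawley rats given compounds iv by cassette dosing at 0.2 mg/kg (as free base). Plasma and stomach sampled at 10 min, 1, 4 and 24 h. Plasma and 20% stomach homogenate in saline deproteinized with acetonitrile containing internal standard, then LC/MS/MS. AUC calculated for plasma and stomach. Values are averages of three rats.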

[3] = Inhibition of H+/K+-ATPase in porcine stomach gastric mucosal microsomes assessed as reduction in inorganic phosphate production using ATP as substrate preincubated for 30 mins followed by ATP addition in presence of KCl at pH 6.5 by malachite green reagent based colorimetric assay; parameters: species or system Sus scrofa
[4] = Drug uptake in Sprague-Dawley rat stomach at 0.2 mg/kg, iv administered as cassette dose after 24 hrs by LC-MS/MS analysis; assay type: ADME, organism-based; conditions: read-out: Drug uptake; in short: as §1
[5] = Drug uptake in Sprague-Dawley rat stomach at 0.2 mg/kg, iv administered as cassette dose after 1 hr by LC-MS/MS analysis; assay type: ADME, organism-based; conditions: read-out: Drug uptake; in short: as §1
Canis familiaris [6] = assay: Inhibition of histamine-induced acid secretion in dog heidenhain pouch at 1 mg/kg, po treated 1 day after and 1 to 48 hrs before histamine.2HCl treatment measured up to 24 hrs post dose by titration method; assay type: functional, organism-based; conditions: Canis lupus familiaris
In short: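 Heidenhain pouch dogs dosed orally at 1 mg/kg, with histamine-stimulated acid secretion followed over time, up to 24 h after dosing. Mean ± SE from three or four dogs.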

[7] = Plasma concentration in Sprague-Dawley rat at 0.2 mg/kg, iv administered as cassette dose after 10 mins by LC-MS/MS analysis; assay type: ADME, organism-based; in short: as §1
[8] = Drug uptake in Sprague-Dawley rat stomach at 0.2 mg/kg, iv administered as cassette dose after 4 hrs by LC-MS/MS analysis; assay type: ADME, organism-based; conditions: read-out: Drug uptake; in short: as §1
[9] = Inhibition of CYP450 (unknown origin); assay type: ADME; conditions: human
Rattus norvegicus [10] = assay: Inhibition of histamine-induced acid secretion in Jcl:Sprague-Dawley rat assessed as pH of gastric perfusate at 1 mg/kg, iv pretreated for 3 mins after pylorus ligation followed by histamine.2HCl treatment measured after 3 hrs by glass electrode method (reference value: 2); assay type: functional
[11] = Drug uptake in Sprague-Dawley rat stomach at 0.2 mg/kg, iv administered as cassette dose after 10 mins by LC-MS/MS analysis; assay type: ADME, organism-based; conditions: read-out: Drug uptake; in short: as §1
[12] = Stability of the compound under acidic condition; assay type: physicochemical
CYP3A4 = CYP3A4 (Homo sapiens, UniProt P08684); assay: Inhibition of CYP3A4 (unknown origin) expressed in insect cells at 10 uM using testosterone as substrate after 15 mins by HPLC analysis relative to control; assay type: ADME; conditions: recombinant CYP3A4 expressed in insect cells, probe testosterone
CYP3A4, sequence (P08684 whole entry): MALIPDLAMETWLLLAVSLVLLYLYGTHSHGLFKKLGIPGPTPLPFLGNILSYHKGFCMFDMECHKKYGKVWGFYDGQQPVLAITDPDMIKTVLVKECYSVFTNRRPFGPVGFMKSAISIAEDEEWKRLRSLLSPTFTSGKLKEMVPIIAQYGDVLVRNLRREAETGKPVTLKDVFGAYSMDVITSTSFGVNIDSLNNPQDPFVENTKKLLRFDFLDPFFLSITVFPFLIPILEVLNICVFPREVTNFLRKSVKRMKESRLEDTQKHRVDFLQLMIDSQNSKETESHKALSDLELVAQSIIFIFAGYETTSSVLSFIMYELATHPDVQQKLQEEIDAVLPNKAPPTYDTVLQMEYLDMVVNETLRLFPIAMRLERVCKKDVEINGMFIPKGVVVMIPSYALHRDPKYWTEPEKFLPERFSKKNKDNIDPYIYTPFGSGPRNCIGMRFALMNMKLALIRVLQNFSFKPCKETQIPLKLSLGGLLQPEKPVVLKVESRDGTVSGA
In short: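 Testosterone substrate at 100 μmol/L with 10 nmol/L insect-cell-expressed CYP3A4 and 10 μmol/L test compound, incubated 15 min at 37 °C. 6β-hydroxytestosterone quantified by HPLC with UV detection.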

hERG (KCNH2) = hERG (KCNH2) (Homo sapiens, UniProt Q12809); assay: Inhibition of human ERG expressed in HEK cells at 10 uM at -75 mV holding potential by Whole-cell voltage clamp assay relative to control; assay type: cell-based; conditions: HEK cells expressing human ERG
hERG (KCNH2), sequence (Q12809 whole entry): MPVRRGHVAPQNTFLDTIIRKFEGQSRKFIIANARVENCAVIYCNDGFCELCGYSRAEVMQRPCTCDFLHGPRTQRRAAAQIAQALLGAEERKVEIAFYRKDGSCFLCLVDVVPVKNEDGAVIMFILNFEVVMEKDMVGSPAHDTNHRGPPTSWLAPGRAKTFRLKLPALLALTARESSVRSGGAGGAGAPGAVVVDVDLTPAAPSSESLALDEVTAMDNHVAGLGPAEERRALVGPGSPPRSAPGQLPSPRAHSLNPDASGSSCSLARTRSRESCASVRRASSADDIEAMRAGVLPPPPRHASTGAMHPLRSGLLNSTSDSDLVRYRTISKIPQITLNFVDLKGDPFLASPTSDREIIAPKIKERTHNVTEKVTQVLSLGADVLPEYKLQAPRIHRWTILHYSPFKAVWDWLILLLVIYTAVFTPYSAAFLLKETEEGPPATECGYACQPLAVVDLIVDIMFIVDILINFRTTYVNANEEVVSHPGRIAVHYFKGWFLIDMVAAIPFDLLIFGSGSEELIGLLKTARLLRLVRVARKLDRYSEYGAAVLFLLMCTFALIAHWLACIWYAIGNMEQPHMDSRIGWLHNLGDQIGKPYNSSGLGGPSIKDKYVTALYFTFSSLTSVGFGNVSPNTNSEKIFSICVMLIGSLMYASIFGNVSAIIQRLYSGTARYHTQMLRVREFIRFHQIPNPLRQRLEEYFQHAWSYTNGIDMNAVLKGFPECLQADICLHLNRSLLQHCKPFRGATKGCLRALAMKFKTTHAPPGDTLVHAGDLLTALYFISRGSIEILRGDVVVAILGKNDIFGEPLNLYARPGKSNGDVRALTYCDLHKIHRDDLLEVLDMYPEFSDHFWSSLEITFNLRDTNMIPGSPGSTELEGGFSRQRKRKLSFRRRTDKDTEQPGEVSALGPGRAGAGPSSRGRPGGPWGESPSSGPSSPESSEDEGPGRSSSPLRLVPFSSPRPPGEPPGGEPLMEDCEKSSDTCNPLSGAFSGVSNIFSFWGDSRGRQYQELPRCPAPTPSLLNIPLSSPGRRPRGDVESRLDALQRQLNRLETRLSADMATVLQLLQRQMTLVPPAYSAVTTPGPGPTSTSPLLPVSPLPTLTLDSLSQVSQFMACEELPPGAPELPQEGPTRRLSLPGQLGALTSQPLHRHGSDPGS

[13] = Cytotoxicity against human HepG2 cells assessed as cellular ATP level at 100 uM after 1 day by ATPLite assay relative to control; assay type: cell-based; conditions: read-out: Activity
[14] = Lipophilicity, log D of the compound at pH 7.4 by HPLC analysis; assay type: physicochemical; conditions: buffer
In short: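 At pH 7.4, log D derived from HPLC retention time relative to standard compounds.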

[15] = Plasma concentration in Sprague-Dawley rat at 0.2 mg/kg, iv administered as cassette dose after 1 hr by LC-MS/MS analysis; assay type: ADME, organism-based; in short: as §1
Stomach = assay: AUC in Sprague-Dawley rat stomach at 0.2 mg/kg, iv administered as cassette dose by LC-MS/MS analysis; assay type: ADME, organism-based; conditions: in vivo; in short: as §1
Rattus norvegicus [16] = assay: Inhibition of histamine-induced acid secretion in Jcl:Sprague-Dawley rat gastric at 1 mg/kg, iv pretreated for 3 mins after pylorus ligation followed by histamine.2HCl treatment measured after 3 hrs by titration method relative to control; assay type: functional
In short: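 Anesthetized rats dosed iv at 1 mg/kg. Total acid output over 3 h after histamine injection compared with vehicle-treated rats.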

Rattus norvegicus [17] = assay: Inhibition of histamine-induced acid secretion in Jcl:Sprague-Dawley rat assessed as increase in pH of gastric perfusate at 1 mg/kg, iv pretreated for 3 mins after pylorus ligation followed by histamine.2HCl treatment measured after 180 to 300 mins by glass electrode method; assay type: functional, organism-based
Rattus norvegicus [18] = assay: Inhibition of histamine-induced acid secretion in po dosed rat assessed as increase in pH of gastric perfusate pretreated for 1 hr followed by pylorus ligation and histamine.2HCl treatment measured after 3 hrs by glass electrode method; assay type: functional, organism-based
Canis familiaris [19] = assay: Inhibition of histamine-induced acid secretion in dog heidenhain pouch at 1 mg/kg, po treated 1 day after and 1 to 48 hrs before histamine.2HCl treatment measured 30 mins post histamine challenge by titration method; assay type: functional, organism-based; conditions: Canis lupus familiaris
[20] = Plasma concentration in Sprague-Dawley rat at 0.2 mg/kg, iv administered as cassette dose after 4 hrs by LC-MS/MS analysis; assay type: ADME, organism-based; in short: as §1
Rattus norvegicus [21] = assay: Inhibition of histamine-induced acid secretion in Jcl:Sprague-Dawley rat assessed as increase in pH of gastric perfusate at 1 mg/kg, iv pretreated for 3 mins after pylorus ligation followed by histamine.2HCl treatment measured after 3 hrs by glass electrode method; assay type: functional, organism-based

Row | AUC [2] | IC50 [3] | concentration at 24 h [4] | concentration at 1 h [5] | concentration at 10 min [7] | concentration at 4 h [8] | concentration at 10 min [11] | inhibition at 0.25 h, 10 µM (CYP3A4) | logD [14] | concentration at 1 h [15] | AUC (Stomach) | SMILES | pH (Rattus norvegicus [10]) | inhibition at 10 µM (hERG (KCNH2)) | viability at 24 h, 100 µM [13] | inhibition in vivo at 1 mg/kg (Rattus norvegicus [16]) | inhibition (Rattus norvegicus [17]) | inhibition (Canis familiaris [19]) | further results
1 | 35 ng·h/mL | 73 nM | 28.9 ng/g | 927 ng/g | 39.4 ng/mL | 682 ng/g | 947 ng/g | 4.3% | 0.48 | 8.1 ng/mL | 10378 ng·h/g | CNCc1cn(S(=O)(=O)c2cc(C)ccn2)c(-c2cccnc2F)c1F | 6 | 45.1% | 85.5% | 92% | inactive | Active | pKa [1]: 8.73; inhibition (Canis familiaris [6]): Active; inhibition (INH) [9]: Not Active; Stability [12]: Stable; inhibition (Rattus norvegicus [18]): Dose-dependent effect
2 | 33 ng·h/mL | 97 nM | 2.1 ng/g | 809 ng/g | 36 ng/mL | 337 ng/g | 617 ng/g | 7.7% | 0.44 | 7.9 ng/mL | 5757 ng·h/g | CNCc1cn(S(=O)(=O)c2ccccn2)c(-c2cccnc2F)c1F | 5 | 9% | 94.8% | 95% | inactive | Active | –
3 | 32 ng·h/mL | 210 nM | – | 577 ng/g | 25.3 ng/mL | 300 ng/g | 507 ng/g | 30.1% | 0.48 | 8 ng/mL | 4806 ng·h/g | CNCc1cn(S(=O)(=O)c2cccnc2C)c(-c2cccnc2F)c1F | – | 14.8% | 97.4% | 92% | – | – | concentration at 4 h [20]: 0.3 ng/mL
4 | 41 ng·h/mL | 180 nM | 219 ng/g | 1120 ng/g | 40.1 ng/mL | 1180 ng/g | 672 ng/g | -1.2% | 0.62 | 10.8 ng/mL | 18284 ng·h/g | CNCc1cn(S(=O)(=O)c2ccc(C)nc2)c(-c2cccnc2F)c1F | – | 24.8% | 76.7% | 97% | inactive | – | inhibition (Rattus norvegicus [21]): Active
